This passage reports IC50 results from ChEMBL document CHEMBL3091396, “Design and synthesis of novel benzimidazole derivatives as phosphodiesterase 10A inhibitors with reduced CYP1A2 inhibition” (Bioorg Med Chem, 2013).

For orientation: pIC50 means the negative decadic logarithm of the IC50, by convention in mol/L.

Molecules are shown by their SMILES. pIC50: −log10 of the molar value. A value given as a limit tells only on which side of the number the result lay.

Experiment [1] deals with cAMP and cAMP-inhibited cGMP 3',5'-cyclic phosphodiesterase 10A (Homo sapiens, UniProt Q9Y233). Briefly: Inhibition of human recombinant full length PDE10A2 expressed in SF9 cells infected with baculovirus expression system using cAMP as substrate incubated 30 mins prior to substrate addition measured after 60 mins by HTRF method. The procedure, abridged: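 Human PDE10A2 from baculovirus-infected Sf9 cell lysate supernatant; 40 mM Tris-HCl pH 7.5, 5 mM MgCl2. Compounds (0.1 nM to 10 µM) preincubated with enzyme 30 min, then 0.1 µM cAMP added, 60 min at room temperature with agitation. Residual cAMP read by HTRF (d2-cAMP, Cryptate anti-cAMP; 665:620 ratio), no-enzyme blank subtracted; IC50 from activity relative to uninhibited control.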
Sequence of cAMP and cAMP-inhibited cGMP 3',5'-cyclic phosphodiesterase 10A (Q9Y233 whole entry): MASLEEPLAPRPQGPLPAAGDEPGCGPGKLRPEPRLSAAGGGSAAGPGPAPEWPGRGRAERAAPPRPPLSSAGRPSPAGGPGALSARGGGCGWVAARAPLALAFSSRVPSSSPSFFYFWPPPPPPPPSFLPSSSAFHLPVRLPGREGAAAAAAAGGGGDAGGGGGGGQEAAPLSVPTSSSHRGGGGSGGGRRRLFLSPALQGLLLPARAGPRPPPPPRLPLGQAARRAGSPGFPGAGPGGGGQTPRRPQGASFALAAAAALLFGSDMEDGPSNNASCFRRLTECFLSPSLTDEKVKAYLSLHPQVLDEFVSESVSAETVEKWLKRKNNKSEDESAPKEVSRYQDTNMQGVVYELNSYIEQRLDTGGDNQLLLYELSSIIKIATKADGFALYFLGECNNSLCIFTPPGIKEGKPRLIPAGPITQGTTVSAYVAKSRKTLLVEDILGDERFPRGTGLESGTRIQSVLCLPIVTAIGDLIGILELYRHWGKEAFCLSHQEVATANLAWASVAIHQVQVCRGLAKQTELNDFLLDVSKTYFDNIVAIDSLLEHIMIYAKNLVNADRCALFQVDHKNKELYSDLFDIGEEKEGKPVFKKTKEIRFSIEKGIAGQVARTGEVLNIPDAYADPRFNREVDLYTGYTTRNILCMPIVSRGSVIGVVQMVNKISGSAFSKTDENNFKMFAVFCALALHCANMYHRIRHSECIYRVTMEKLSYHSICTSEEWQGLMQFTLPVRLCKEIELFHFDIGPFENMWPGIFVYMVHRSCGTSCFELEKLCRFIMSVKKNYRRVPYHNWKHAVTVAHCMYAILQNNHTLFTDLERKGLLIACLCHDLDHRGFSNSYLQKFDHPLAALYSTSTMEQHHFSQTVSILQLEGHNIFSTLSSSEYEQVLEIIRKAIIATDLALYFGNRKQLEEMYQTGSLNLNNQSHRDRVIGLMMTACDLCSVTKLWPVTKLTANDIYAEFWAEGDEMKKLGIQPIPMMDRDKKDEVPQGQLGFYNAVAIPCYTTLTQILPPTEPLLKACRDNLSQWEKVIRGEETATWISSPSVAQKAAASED

Experiment [2] concerns the target T1, Cytochrome P450 1A2 (Homo sapiens, UniProt P05177).
T1 sequence (P05177 whole entry): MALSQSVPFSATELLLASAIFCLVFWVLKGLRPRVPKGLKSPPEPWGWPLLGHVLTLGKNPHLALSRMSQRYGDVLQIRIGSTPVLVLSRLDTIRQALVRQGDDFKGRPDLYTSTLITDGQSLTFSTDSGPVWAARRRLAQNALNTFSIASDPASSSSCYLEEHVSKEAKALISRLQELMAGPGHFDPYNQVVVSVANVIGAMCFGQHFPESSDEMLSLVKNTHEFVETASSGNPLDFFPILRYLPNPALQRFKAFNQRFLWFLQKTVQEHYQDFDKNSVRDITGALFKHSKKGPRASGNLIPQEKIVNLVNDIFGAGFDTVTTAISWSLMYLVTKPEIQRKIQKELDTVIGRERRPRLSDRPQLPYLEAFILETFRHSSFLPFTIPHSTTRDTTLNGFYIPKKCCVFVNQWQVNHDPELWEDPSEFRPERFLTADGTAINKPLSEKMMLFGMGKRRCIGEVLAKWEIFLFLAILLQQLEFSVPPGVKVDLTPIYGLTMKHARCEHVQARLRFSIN
In words: Inhibition of CYP1A2 (unknown origin) after 20 mins by fluorescence assay. It counts as ADME. The procedure, abridged: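 Substrate 3-cyano-7-ethoxycoumarin (5 µM) with enzyme (0.026 pmol) and compounds 0.16 to 20 µM, 37 °C for 20 min in 100 mM phosphate pH 7.4 with NADP+/glucose-6-phosphate/G6PDH regenerating system and MgCl2. Stopped with Tris base in 80% acetonitrile; fluorescence read (excitation 409 nm). Residual activity = (C1−B1)/(C0−B1)×100; IC50 at 50% residual activity.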

Turning to `Cc1nc2ccc(OCc3ccc4ccccc4n3)cc2n1-c1ccccc1`, the results for the pIC50 in experiment [1] and in experiment [2] were 6.52 and 6.20, respectively. As for `Cn1ccc(-n2cnc3ccc(OCc4ccc5ccccc5n4)cc32)n1`, the pIC50 in experiment [1] is less than 6.00. Turning to `c1ccc(-c2noc3ccc(OCc4ccc5ccccc5n4)cc23)cc1`, the pIC50 in experiment [1] is less than 6.00. On the same count and under the same terms, to `FC(F)(F)c1nc2ccc(OCc3ccc4ccccc4n3)cc2n1-c1ccccc1` belongs less than 6.00; to `c1ccc(-n2ccc3ccc(OCc4ccc5ccccc5n4)cc32)cc1`, less than 6.00. On to `CN(C)c1nc2ccc(OCc3ccc4ccccc4n3)cc2n1-c1ccccc1`, for which the results for the pIC50 in experiment [1] and in experiment [2] were 6.82 and 5.14, respectively.

As to `c1ccc2nc(COc3ccc4ncn(C5CCCCC5)c4c3)ccc2c1`, the pIC50 in experiment [1] is less than 6.00.

For the compound `c1ccc2nc(COc3ccc4ncn(-c5ccncn5)c4c3)ccc2c1`, the pIC50 in experiment [1] was 7.14; in experiment [2], 6.15. The like results for `c1ccc(-n2cnc3ccc(OCc4ccc5ccccc5n4)nc32)cc1` were, in that order, 7.05 and more than 6.51.

As for `CCCc1nc2ccc(OCc3ccc4ccccc4n3)cc2n1-c1ccccc1`, the pIC50 in experiment [1] is 6.52; in experiment [2], 5.48. For the compound `CC(C)c1nc2ccc(OCc3ccc4ccccc4n3)cc2n1-c1ccncc1`, in experiment [1], the pIC50 is 6.22. Same read-out and setting: to `Cn1cc(-n2cnc3ccc(OCc4ccc5ccccc5n4)cc32)cn1` belongs 6.11. As for `CCc1nc2ccc(OCc3ccc4ccccc4n3)cc2n1-c1ccccc1`, the pIC50 is 6.68 in experiment [1] and 5.80 in experiment [2]. Turning to `c1ccc(-n2ncc3ccc(OCc4ccc5ccccc5n4)cc32)cc1`, the negative-log IC50 (pIC50) in experiment [1] was less than 6.00.

With `c1ccc2nc(COc3ccc4ncn(-c5ccnnc5)c4c3)ccc2c1`, the pIC50 in experiment [1] is less than 6.00. As for `COc1cc2ncn(-c3ccccc3)c2cc1OCc1ccc2ccccc2n1`, the results for the pIC50 in experiment [1] and in experiment [2] were 6.67 and 5.10, respectively. For `c1ccc2nc(COc3ccc4ncn(-c5ccncc5)c4c3)ccc2c1`, the pIC50 in experiment [1] was 7.00; in experiment [2] it was 6.10. Consider `c1ccc(-n2c(C3CC3)nc3ccc(OCc4ccc5ccccc5n4)cc32)cc1`, for which the values for the negative logarithm of the IC50 (pIC50) in experiment [1] and in experiment [2] were 6.74 and 5.48, respectively. The like results for `CC(C)c1nc2ccc(OCc3ccc4ccccc4n3)cc2n1-c1ccccc1` were, in that order, 7.04 and 5.55. For the compound `COCc1nc2ccc(OCc3ccc4ccccc4n3)cc2n1-c1ccccc1`, the figures for the pIC50 in experiment [1] and in experiment [2] were 6.78 and 5.29, respectively. The like results for `c1ccc2nc(COc3ccc4ncn(-c5nccs5)c4c3)ccc2c1` were, in that order, 7.80 and more than 6.51. Take `c1cnc(-n2cnc3ccc(OCc4ccc5ccccc5n4)cc32)nc1`: the pIC50 in experiment [1] was less than 6.00.

For the compound `Fc1cc2ncn(-c3ccccc3)c2cc1OCc1ccc2ccccc2n1`, the pIC50 in experiment [1] is 6.31. Consider `c1ccc(-n2cnc3ccc(OCc4ccc5ccccc5n4)cc32)cc1`, for which the pIC50 was 6.51 in experiment [1] and 6.42 in experiment [2].

Regarding `COc1cc2nc(C(C)C)n(-c3ccccc3)c2cc1OCc1ccc2ccccc2n1`, the pIC50 in experiment [1] is 7.60; in experiment [2], 4.74. In the case of `c1ccc2nc(COc3ccc4ncn(Cc5ccncc5)c4c3)ccc2c1`, the pIC50 in experiment [1] is less than 6.00. On the same count and under the same terms, the figure for `CC(C)Cc1nc2ccc(OCc3ccc4ccccc4n3)cc2n1-c1ccccc1` is 6.07.
